Results taken from ChEMBL document CHEMBL1133479 (J Med Chem, 2000).

Experiments:
[1] = target: T1, Melatonin receptor type 1B (Homo sapiens, UniProt P49286); assay: Binding affinity for melatonin receptor type 1B, expressed in HEK293 cells (2-[125I]iodomelatonin is used as radioligand); type: cell-based
T1 sequence (P49286 whole entry): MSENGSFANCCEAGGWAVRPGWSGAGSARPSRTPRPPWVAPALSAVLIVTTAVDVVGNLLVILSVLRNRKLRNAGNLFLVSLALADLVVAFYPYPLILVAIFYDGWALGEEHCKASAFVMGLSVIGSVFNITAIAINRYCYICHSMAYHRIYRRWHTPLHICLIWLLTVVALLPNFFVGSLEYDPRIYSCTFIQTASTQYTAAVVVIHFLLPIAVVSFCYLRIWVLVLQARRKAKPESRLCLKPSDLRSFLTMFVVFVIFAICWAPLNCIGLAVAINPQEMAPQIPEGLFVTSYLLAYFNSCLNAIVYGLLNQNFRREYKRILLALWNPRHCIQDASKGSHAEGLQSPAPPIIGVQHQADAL

[2] = target: Melatonin receptor type 1A (Homo sapiens, UniProt P48039); assay: Binding affinity for human melatonin receptor type 1A, expressed in HEK293 cells (2-[125I]iodomelatonin is used as radioligand); type: cell-based
Chain of Melatonin receptor type 1A (P48039 whole entry): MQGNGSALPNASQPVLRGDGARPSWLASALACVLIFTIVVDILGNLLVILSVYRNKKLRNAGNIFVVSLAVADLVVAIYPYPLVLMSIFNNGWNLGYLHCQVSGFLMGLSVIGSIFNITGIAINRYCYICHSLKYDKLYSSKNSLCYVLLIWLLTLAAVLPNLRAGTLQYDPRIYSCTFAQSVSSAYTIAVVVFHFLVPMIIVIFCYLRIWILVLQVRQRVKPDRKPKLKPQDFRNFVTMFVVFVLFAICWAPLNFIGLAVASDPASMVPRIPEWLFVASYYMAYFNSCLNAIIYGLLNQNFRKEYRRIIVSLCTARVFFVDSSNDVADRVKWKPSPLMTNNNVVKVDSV

Melatonin receptor = Melatonin receptor (Gallus gallus, UniProt P49288+P51050+P49285); assay: Binding affinity is evaluated for chicken brain melatonin receptor using 2-[125I]iodomelatonin as radioligand
[3] = Percentage of maximum effect observed with regard to that of melatonin (100%); type: functional
Procedure, shortened: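 Tadpole skin-lightening assay (melanophore index, 5 concentrations, 15 min exposure).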

[4] = Melanophore aggregation of the dermal melanocytes of Xenopus laevis tadpoles; type: functional
[5] = Melanophore aggregation of the dermal melanocytes of Xenopus laevis tadpoles with regard to melatonin (=1); type: functional
[6] = compound is evaluated for melanophore aggregation of the dermal melanocytes of Xenopus laevis tadpoles with regard to melatonin (=1); type: functional

| SMILES | Ki [1] [nM] | Ki [2] [nM] | Ki (Melatonin receptor) [nM] | Effect [3] [%] | EC50 [4] [nM] | Potency [5] | Potency [6] |
| --- | --- | --- | --- | --- | --- | --- | --- |
| CC(=O)NCC1Cc2cccc3cccc1c23 (configuration not stated) | 0.51 | 4.24 | 36.1 | < 50 | > 1000 |  |  |
| COc1ccc2ccc(OC)c3c2c1CCC3CCNC(C)=O (configuration not stated) | 0.55 | 0.2 | 3.6 |  | 2.65 | 2.5 |  |
| COc1ccc2cccc3c2c1CCC3CNC(C)=O (configuration not stated) | 0.41 | 0.8 | 0.9 |  | 57.8 | 0.11 |  |
| COc1ccc2cccc(CCNC(C)=O)c2c1 [AGOMELATINE] |  |  |  |  | 0.53 | 0.8 |  |
| CC(=O)NCCC1Cc2cccc3cccc1c23 (configuration not stated) | 3.83 | 6.5 | 123.3 | < 50 | > 1000 |  |  |
| CCCC(=O)NCC1CCc2c(OC)ccc3ccc(OC)c1c23 (single isomer, unassigned; (+)) |  |  | 0.31 |  |  |  |  |
| CCCC(=O)NCC1CCc2c(OC)ccc3ccc(OC)c1c23 (stereo in doubt; 15c) | 0.1 | 0.016 | 0.07 |  | 0.004 | 1697 |  |
| CCCC(=O)NCCC1Cc2cccc3ccc(OC)c1c23 (configuration not stated) | 0.34 | 0.37 | 2.4 |  |  |  |  |
| CCC(=O)NCC1Cc2cccc3cccc1c23 (configuration not stated) | 0.22 | 2.65 | 14.3 |  |  |  |  |
| CCC(=O)NCCC1Cc2cccc3cccc1c23 (configuration not stated) | 1.86 | 4.34 | 101.8 |  |  |  |  |
| CCCC(=O)NCC1Cc2cccc3ccc(OC)c1c23 (single isomer, unassigned; (+)) | 7.4 | 3.9 | 4.3 |  |  |  |  |
| CCCC(=O)NCC1CCc2c(OC)ccc3cccc1c23 (stereo in doubt; 13c) | 0.11 | 0.45 | 0.36 |  | 1.61 |  | 13.3 |
| CCCC(=O)NCCC1Cc2cccc3cccc1c23 (configuration not stated) | 1.86 | 6.41 | 73.7 |  |  |  |  |
| CCCC(=O)NCC1CCc2cccc3ccc(OC)c1c23 (configuration not stated) | 0.069 | 0.008 | 0.02 |  | 0.08 | 84.8 |  |
| CC(=O)NCC1CCc2cccc3cccc1c23 (configuration not stated) | 0.22 | 1.2 | 5.5 |  |  |  |  |
| CCC(=O)NCC1CCc2c(OC)ccc3cccc1c23 (configuration not stated) | 0.13 | 0.19 | 0.7 |  |  |  |  |
| CCCC(=O)NCC1CCc2c(OC)ccc3cccc1c23 (single isomer, unassigned; (-)) | 0.068 | 0.11 | 0.8 |  |  |  |  |
| COc1ccc2cccc3c2c1CCC3CCNC(=O)C1CC1 (configuration not stated) | 13.2 | 1.89 | 43.4 |  |  |  |  |
| CCCC(=O)NCC1CCc2c(OC)ccc3ccc(OC)c1c23 (single isomer, unassigned; (-)) |  |  | 0.034 |  |  |  |  |
| CCC(=O)NCC1CCc2c(OC)ccc3ccc(OC)c1c23 (configuration not stated) | 0.153 | 0.012 | 0.011 |  |  |  |  |
| COc1ccc2cccc3c2c1C(CNC(C)=O)C3 (configuration not stated) | 0.12 | 0.12 | 2.95 |  | 5.08 | 1.33 |  |
| CCCC(=O)NCC1Cc2cccc3ccc(OC)c1c23 (single isomer, unassigned; (-)) | 0.034 | 0.03 | 0.15 |  |  |  |  |
| CCCC(=O)NCCC1CCc2cccc3ccc(OC)c1c23 (configuration not stated) |  |  | 0.43 |  |  |  |  |

| SMILES | Ki [1] [nM] | Ki [2] [nM] | Ki (Melatonin receptor) [nM] | Effect [3] [%] | EC50 [4] [nM] | Potency [5] | Potency [6] |
| --- | --- | --- | --- | --- | --- | --- | --- |
| O=C(NCC1Cc2cccc3cccc1c23)C1CC1 (configuration not stated) | 0.57 | 1.06 | 40.5 |  |  |  |  |
| COc1ccc2ccc(OC)c3c2c1CCC3CNC(=O)C1CC1 (configuration not stated) | 0.26 | 0.026 | 0.13 |  |  |  |  |
| COc1ccc2cccc3c2c1C(CCNC(C)=O)C3 (configuration not stated) | 0.59 | 0.41 | 2.7 | 50 | > 1000 |  |  |
| CCCC(=O)NCC1CCc2c(OC)ccc3cccc1c23 (stereo in doubt; 13c (+)) | 4.07 | 2.9 | 21.7 |  |  |  |  |
| CCC(=O)NCCC1Cc2cccc3ccc(OC)c1c23 (configuration not stated) | 0.24 | 0.22 | 4.75 |  |  |  |  |
| COc1ccc2cccc3c2c1CCC3CCNC(C)=O (configuration not stated) | 11.8 | 8.9 | 145 | 50 | > 1000 |  |  |
| CCCC(=O)NCCC1CCc2c(OC)ccc3cccc1c23 (configuration not stated) |  |  | 28.1 |  |  |  |  |
| CCC(=O)NCCC1CCc2c(OC)ccc3cccc1c23 (configuration not stated) | 4.03 | 2.08 | 31.7 |  |  |  |  |
| COc1ccc2cccc3c2c1C(CCNC(C)=O)CC3 (configuration not stated) | 0.39 | 0.1 | 24.4 |  | 428 | 0.007 |  |
| COc1ccc2cccc3c2c1C(CNC(=O)C1CC1)C3 (configuration not stated) | 0.31 | 1.32 | 3.8 |  |  |  |  |
| O=C(NCCC1Cc2cccc3cccc1c23)C1CC1 (configuration not stated) | 16.2 | 6.48 | 399 |  |  |  |  |
| CCCC(=O)NCC1CCc2cccc3cccc1c23 (configuration not stated) | 0.18 |  | 3.2 |  |  |  |  |
| CCCC(=O)NCC1Cc2cccc3cccc1c23 (configuration not stated) | 0.093 | 0.79 | 4.3 | < 50 | 26 |  |  |
| COc1ccc2ccc(OC)c3c2c1CCC3CNC(C)=O (configuration not stated) | 0.145 | 0.015 | 0.054 |  | 0.025 | 271.6 |  |
| COc1ccc2cccc3c2c1C(CNC(C)=O)CC3 (configuration not stated) | 0.094 | 0.01 | 0.04 |  | 0.1 | 67.9 |  |
| COc1ccc2ccc(OC)c3c2c1CCC3CCNC(=O)C1CC1 (configuration not stated) | 1.59 | 0.66 | 11.2 |  |  |  |  |
| CCCC(=O)NCC1Cc2cccc3ccc(OC)c1c23 (stereo in doubt; 20c) | 0.35 | 0.37 | 0.16 |  | 0.46 | 14.7 |  |
| COc1ccc2cccc3c2c1C(CCNC(=O)C1CC1)C3 (configuration not stated) | 41.8 | 10 | 97.1 |  |  |  |  |
| CCCC(=O)NCCC1CCc2c(OC)ccc3ccc(OC)c1c23 (configuration not stated) | 0.19 | 0.057 | 0.14 |  | 0.18 | 37.7 |  |
| COc1ccc2cccc3c2c1CCC3CNC(=O)C1CC1 (configuration not stated) | 0.79 | 0.95 | 4.6 |  |  |  |  |
| CCC(=O)NCC1Cc2cccc3ccc(OC)c1c23 (configuration not stated) | 0.085 | 0.1 | 0.9 |  |  |  |  |
| CCC(=O)NCCC1CCc2c(OC)ccc3ccc(OC)c1c23 (configuration not stated) | 0.55 | 0.07 | 0.8 |  |  |  |  |
